Active and inactive are the calls of the source. No cut-off for these calls is given here.
Assays:
[1] = molecular target: T1, Neuronal acetylcholine receptor; alpha4/beta2 (Rattus norvegicus) (UniProt P09483+P12390); experiment: Ratio of nifene Ki to compound Ki for rat alpha4beta2 nAChR; format: protein-complex assay
[2] = molecular target: T1, Neuronal acetylcholine receptor; alpha4/beta2 (Rattus norvegicus); experiment: Binding affinity to alpha4beta2 nAChR in Sprague-Dawley rat cerebellum at 0.1 Ci/umol after 60 mins by autoradiographic analysis; format: protein-complex assay; details: tested as the 123I-labelled form
In short: (§1)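 Frozen rat brain sections were thawed for about 15 min at ambient temperature. They were preincubated 10 min in 120 mM Tris HCl with 5 mM NaCl, 5 mM KCl, 2.5 mM CaCl2 and 1 mM MgCl2, pH 7.4, then incubated with 5 nM 123I-niodene at 37 °C for 60 min. […] Sections were washed in ice-cold buffer and exposed to phosphor screens for at least 16 h. Regional binding was read as DLU/mm²; n ≥5 sections, mean and SD.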

[3] = molecular target: T1, Neuronal acetylcholine receptor; alpha4/beta2 (Rattus norvegicus); experiment: Binding affinity to alpha4beta2 nAChR in Sprague-Dawley rat cortex at 0.1 Ci/umol after 60 mins by autoradiographic analysis; details: tested as the 123I-labelled form; in short: as §1
[4] = molecular target: T1, Neuronal acetylcholine receptor; alpha4/beta2 (Rattus norvegicus); experiment: Binding affinity to alpha4beta2 nAChR in Sprague-Dawley rat thalamus at 0.1 Ci/umol after 60 mins by autoradiographic analysis; format: protein-complex assay; details: tested as the 123I-labelled form; in short: as §1
[5] = molecular target: T1, Neuronal acetylcholine receptor; alpha4/beta2 (Rattus norvegicus); experiment: Displacement of [18F]nifene from alpha4beta nAChR in Sprague-Dawley rat subiculum at 10 nM after 60 mins by autoradiographic analysis; format: protein-complex assay
In short: (§2)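 Rat brain slices were preincubated 10 min in Tris HCl buffer with salts, pH 7.4. […] Slices got two 1-min ice-cold Tris HCl washes and a cold water rinse, then overnight phosphor-screen exposure. Regional binding was read as DLU/mm² and expressed relative to cerebellum.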

[6] = molecular target: T1, Neuronal acetylcholine receptor; alpha4/beta2 (Rattus norvegicus); experiment: Displacement of [18F]nifene from alpha4beta nAChR in Sprague-Dawley rat striatum at 10 nM after 60 mins by autoradiographic analysis; format: protein-complex assay; in short: as §2
[7] = molecular target: T1, Neuronal acetylcholine receptor; alpha4/beta2 (Rattus norvegicus); experiment: Displacement of [18F]nifene from alpha4beta nAChR in Sprague-Dawley rat frontal cortex at 10 nM after 60 mins by autoradiographic analysis; format: tissue-based; in short: as §2
[8] = molecular target: T1, Neuronal acetylcholine receptor; alpha4/beta2 (Rattus norvegicus); experiment: Displacement of [18F]nifene from alpha4beta nAChR in Sprague-Dawley rat thalamus at 1 uM after 60 mins by autoradiographic analysis; format: protein-complex assay; in short: as §2
[9] = molecular target: T1, Neuronal acetylcholine receptor; alpha4/beta2 (Rattus norvegicus); experiment: Displacement of [18F]nifene from alpha4beta nAChR in Sprague-Dawley rat thalamus at 10 nM after 60 mins by autoradiographic analysis; format: protein-complex assay; in short: as §2
[10] = tested on: Nucleic Acid; experiment: Ratio of drug uptake in cortex to cerebellum in Sprague-Dawley rat brain at 0.1 Ci/umol after 60 mins by autoradiographic analysis; format: ADME, tissue-based; details: in vivo, 1 h
[11] = tested on: Nucleic Acid; experiment: Ratio of drug uptake in thalamus to cerebellum in Sprague-Dawley rat brain at 0.1 Ci/umol after 60 mins by autoradiographic analysis; format: ADME, tissue-based; details: in vivo, 1 h
[12] = molecular target: Neuronal acetylcholine receptor; alpha4/beta2 (Rattus norvegicus, UniProt P09483+P12390); experiment: Displacement of [3H]cytisine from alpha4beta2 nAChR in rat brain homogenate; format: tissue-based
Neuronal acetylcholine receptor; alpha4/beta2, sequence (P09483 whole entry): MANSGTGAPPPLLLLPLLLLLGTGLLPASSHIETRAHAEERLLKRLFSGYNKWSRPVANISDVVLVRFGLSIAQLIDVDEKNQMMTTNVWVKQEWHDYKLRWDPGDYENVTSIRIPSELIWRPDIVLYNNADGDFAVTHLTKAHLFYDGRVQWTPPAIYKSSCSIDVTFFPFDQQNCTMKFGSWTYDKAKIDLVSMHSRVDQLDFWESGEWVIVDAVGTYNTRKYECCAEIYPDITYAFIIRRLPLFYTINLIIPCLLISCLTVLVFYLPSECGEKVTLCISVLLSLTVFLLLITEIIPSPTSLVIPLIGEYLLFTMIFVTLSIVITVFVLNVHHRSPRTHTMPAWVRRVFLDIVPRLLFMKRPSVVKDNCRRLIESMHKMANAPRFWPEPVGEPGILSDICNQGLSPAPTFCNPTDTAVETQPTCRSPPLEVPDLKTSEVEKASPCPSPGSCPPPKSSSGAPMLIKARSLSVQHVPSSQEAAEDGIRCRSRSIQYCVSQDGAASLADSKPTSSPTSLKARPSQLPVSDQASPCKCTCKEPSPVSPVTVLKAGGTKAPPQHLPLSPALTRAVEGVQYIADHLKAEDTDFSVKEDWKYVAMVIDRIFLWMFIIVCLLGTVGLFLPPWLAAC
Neuronal acetylcholine receptor; alpha4/beta2, sequence (P12390 whole entry): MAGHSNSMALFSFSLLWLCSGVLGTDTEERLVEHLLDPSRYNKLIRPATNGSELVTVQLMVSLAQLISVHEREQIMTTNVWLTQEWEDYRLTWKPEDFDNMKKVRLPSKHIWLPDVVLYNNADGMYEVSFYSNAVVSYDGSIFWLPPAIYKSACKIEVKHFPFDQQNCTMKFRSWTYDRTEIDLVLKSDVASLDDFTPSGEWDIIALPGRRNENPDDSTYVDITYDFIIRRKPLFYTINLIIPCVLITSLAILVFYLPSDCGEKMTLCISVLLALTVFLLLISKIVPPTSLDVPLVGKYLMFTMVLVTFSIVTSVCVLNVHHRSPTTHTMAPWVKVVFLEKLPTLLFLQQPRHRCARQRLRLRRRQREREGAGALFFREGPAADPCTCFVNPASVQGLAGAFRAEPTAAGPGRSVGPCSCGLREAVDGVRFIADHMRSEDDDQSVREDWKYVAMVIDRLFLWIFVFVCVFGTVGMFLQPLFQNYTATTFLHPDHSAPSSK
In short: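 Male Sprague–Dawley rat cerebrum was homogenized, washed twice by centrifugation at 40,000g and resuspended. It was incubated with 1 nM 3H-cytisine and competitor (10^-10 to 10^-3 M) in 50 mM Tris, pH 7.0, with 120 mM NaCl, 5 mM KCl, 1 mM MgCl2 and 2.5 mM CaCl2, at 2 °C for 75 min. […] The assay was filtered, and filters were washed in cold buffer and scintillation-counted.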

[13] = tested on: Nucleic Acid; experiment: Ratio of drug uptake in thalamus to cerebellum in Sprague-Dawley rat brain at 2 uCi/umol after 60 mins by autoradiographic analysis; format: ADME, tissue-based; details: in vivo, 1 h

Ic1cncc(OC[C@@H]2C=CCN2)c1
Ratio Ki [1]: 2 | Activity [2]: inactive | Activity [3]: Active | Activity [4]: Active | Activity [5]: Active | Activity [6]: Active | Activity [7]: Active | Activity [8]: > 80% | Activity [9]: > 65%

CN1CCC[C@H]1c1cccnc1
Activity [5]: Active | Activity [6]: Active | Activity [7]: Active | Activity [9]: 24%

[123I]c1cncc(OC[C@@H]2C=CCN2)c1
Ratio [10]: 1.6 | Ratio [11]: 4

Fc1ncccc1OC[C@@H]1C=CCN1
Ki [12]: 0.5 nM

[18F]c1ncccc1OC[C@@H]1C=CCN1
Ratio [13]: 7.3

— ChEMBL document CHEMBL2203250, “Synthesis and evaluation of 3-¹²³I-iodo-5-[2-(S)-3-pyrrolinylmethoxy]-pyridine (niodene) as a potential nicotinic α4β2 receptor imaging agent” (Bioorg Med Chem Lett, 2012)
